Data published in ChEMBL document CHEMBL4270576, “Discovery of a benzenesulfonamide-based dual inhibitor of microsomal prostaglandin E2 synthase-1 and 5-lipoxygenase that favorably modulates lipid mediator biosynthesis in inflammation” (Eur J Med Chem, 2018).
Active and inactive are the calls of the source. The calls are words filed in the database; no cut-off is given here.

What was measured:
[1] = target: T1, Polyunsaturated fatty acid 5-lipoxygenase (Homo sapiens) (UniProt P09917); assay: Inhibition of nuclear localization of 5-LO (unknown origin) expressed in HEK293 cells at 10 uM preincubated for 10 mins followed by Ca2+ ionophore A23187 stimulation for 20 mins and measured after 1 hr by DAPI staining-based immunofluorescence microscopic analysis; format: cell-based
T1 sequence (whole entry): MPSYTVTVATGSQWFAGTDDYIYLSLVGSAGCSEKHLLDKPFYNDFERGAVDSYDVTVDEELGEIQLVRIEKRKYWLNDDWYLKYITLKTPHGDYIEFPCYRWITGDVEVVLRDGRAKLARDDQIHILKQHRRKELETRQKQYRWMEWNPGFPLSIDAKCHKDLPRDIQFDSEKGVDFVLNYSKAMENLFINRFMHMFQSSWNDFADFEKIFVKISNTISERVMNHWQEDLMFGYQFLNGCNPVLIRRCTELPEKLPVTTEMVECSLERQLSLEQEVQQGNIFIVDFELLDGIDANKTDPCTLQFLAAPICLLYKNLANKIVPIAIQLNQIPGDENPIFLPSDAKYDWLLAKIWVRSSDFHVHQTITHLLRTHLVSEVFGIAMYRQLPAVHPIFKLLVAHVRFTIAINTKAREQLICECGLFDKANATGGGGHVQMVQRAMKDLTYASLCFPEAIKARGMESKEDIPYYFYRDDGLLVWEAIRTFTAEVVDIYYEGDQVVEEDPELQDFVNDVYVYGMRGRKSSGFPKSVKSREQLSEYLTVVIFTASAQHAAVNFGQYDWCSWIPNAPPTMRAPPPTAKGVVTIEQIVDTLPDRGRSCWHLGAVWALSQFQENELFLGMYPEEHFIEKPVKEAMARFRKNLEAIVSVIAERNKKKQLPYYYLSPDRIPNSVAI
How it was run: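 HEK293 cells stably expressing 5-LO and FLAP, on poly-L-lysine coverslips, pre-incubated 10 min with 10 µM compound or 0.1% DMSO, then stimulated with 2.5 µM A23187 for 20 min at 37 °C. After fixation and permeabilization, stained with anti-5-LO and anti-FLAP antibodies and fluorescent secondaries; imaged by immunofluorescence microscopy, 100 cells from three experiments.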

[2] = target: T1, Polyunsaturated fatty acid 5-lipoxygenase (Homo sapiens); assay: Inhibition of 5-LO in human M1 macrophages derived from LPS/IFNgamma-polarized human monocyte derived macrophages assessed as effect on 5-HEPE level at 3 uM preincubated for 15 mins followed by Escherichia coli (O6:K2:H1) challenge for 90 mins by LC-MS/MS analysis; design: scale not given: the % may be the effect or the level left
How it was run: (§1)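 Monocytes differentiated 6 days with GM-CSF (20 ng/ml) in RPMI/10% FCS, then polarized 48 h with LPS 100 ng/ml plus IFN-γ 20 ng/ml (M1). Cells (2 × 10^6) in PBS with 1 mM CaCl2 pre-incubated 15 min at 37 °C with 3 µM compound or 0.1% DMSO, then E. coli O6:K2:H1 (1:50) for 90 min. Methanol with deuterated standards added; SPE; UPLC-MS/MS; expressed as % of vehicle.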

Homo sapiens [3] = species on record: Homo sapiens; assay: Modulation of LO-mediated 5,15-DiHETE level in human M2 macrophages derived from IL4-polarized human monocyte derived macrophages at 3 uM preincubated for 15 mins followed by Escherichia coli (O6:K2:H1) challenge for 90 mins by LC-MS/MS analysis
How it was run: (§2)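 Monocytes differentiated 6 days with M-CSF (20 ng/ml), then polarized 48 h with IL-4 20 ng/ml (M2). Cells (2 × 10^6) in PBS/1 mM CaCl2 pre-incubated 15 min at 37 °C with 3 µM compound or 0.1% DMSO, then challenged with E. coli O6:K2:H1 (1:50) for 90 min. Lipid mediators extracted by SPE with deuterated internal standards and quantified by UPLC-MS/MS as % of vehicle.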

Homo sapiens [4] = species on record: Homo sapiens; assay: Modulation of LO-mediated AT-PD1 level in human M2 macrophages derived from IL4-polarized human monocyte derived macrophages at 3 uM preincubated for 15 mins followed by Escherichia coli (O6:K2:H1) challenge for 90 mins by LC-MS/MS analysis; how it was run: as §2
Homo sapiens [5] = species on record: Homo sapiens; assay: Modulation of LO-mediated RvD5 level in human M2 macrophages derived from IL4-polarized human monocyte derived macrophages at 3 uM preincubated for 15 mins followed by Escherichia coli (O6:K2:H1) challenge for 90 mins by LC-MS/MS analysis; how it was run: as §2
Homo sapiens [6] = species on record: Homo sapiens; assay: Modulation of LO-mediated RvD2 level in human M2 macrophages derived from IL4-polarized human monocyte derived macrophages at 3 uM preincubated for 15 mins followed by Escherichia coli (O6:K2:H1) challenge for 90 mins by LC-MS/MS analysis; how it was run: as §2
Cyclooxygenase = Cyclooxygenase (Homo sapiens, UniProt P35354+P23219); assay: Modulation of COX1/2-mediated TXB2 level in human M1 macrophages derived from LPS/IFNgamma-polarized human monocyte derived macrophages at 3 uM preincubated for 15 mins followed by Escherichia coli (O6:K2:H1) challenge for 90 mins by LC-MS/MS analysis; format: protein assay; conditions: 1.5 h; how it was run: as §1
Mus musculus = assay: Antiinflammatory activity in zymosan induced CD-1 mouse model of inflammation assessed as reduction in LTB4 levels in air pouch at 10 mg/kg, ip preincubated for 30 mins followed by zymosan challenge and measured after 4 hrs by ELISA; format: functional, organism-based
How it was run: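 Air pouch formed by s.c. injection of 2.5 mL sterile air in CD-1 mice; on day 6, 10 mg/kg i.p. (2% DMSO/saline) given 30 min before 1 ml 1% w/v zymosan into the pouch. After 4 h, exudate collected with 1 ml saline and centrifuged; leukocytes counted in Burker chamber; LTB4 in supernatant by ELISA (ng/mL). n=6 mice per group.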

Macrophage cell line = assay: Modulation of 18-HEPE level in human M2 macrophages derived from IL4-polarized human monocyte derived macrophages at 3 uM preincubated for 15 mins followed by Escherichia coli (O6:K2:H1) challenge for 90 mins by LC-MS/MS analysis; format: functional; how it was run: as §2
Leukotriene C4 synthase = target: T2, Leukotriene C4 synthase (Homo sapiens, UniProt Q16873); assay: Inhibition of LTC4 synthase (unknown origin)
T2 sequence (Q16873 whole entry): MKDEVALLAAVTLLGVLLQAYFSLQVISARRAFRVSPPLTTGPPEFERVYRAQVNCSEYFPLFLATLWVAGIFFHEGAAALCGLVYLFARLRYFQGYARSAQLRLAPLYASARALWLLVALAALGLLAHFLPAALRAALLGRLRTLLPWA

[7] = target: T1, Polyunsaturated fatty acid 5-lipoxygenase (Homo sapiens); assay: Ratio of IC50 for recombinant human 5-LO to IC50 for 5-LO in human neutrophils

inhibition [1]: inactive
Activity [2]: 23%
Activity (Homo sapiens [3]): 122%
Activity (Homo sapiens [4]): 106%
Activity (Homo sapiens [5]): 134%
Activity (Homo sapiens [6]): 128%
Activity (Cyclooxygenase): 92%
IC50 (Leukotriene C4 synthase): 1800 nM
Ratio IC50 [7]: 8
Compound: O=C(O)c1ccc(N(Cc2cccc(OCc3ccccc3)c2)S(=O)(=O)c2ccc(-c3ccccc3)cc2)cc1
Activity (Mus musculus): Active
Activity (Macrophage cell line): 86%
